Reference: ChEMBL document CHEMBL1130431, “Synthesis and biochemical evaluation of N-(4-phenylthiazol-2-yl)benzenesulfonamides as high-affinity inhibitors of kynurenine 3-hydroxylase” (J Med Chem, 1997)

How the values were obtained:
[1] = target: T1, Kynurenine 3-monooxygenase (Rattus norvegicus, UniProt O88867); assay: Inhibition of rat kidney Kynurenine 3-hydroxylase.
Procedure, shortened: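 The enzyme source was a crude mitochondrial fraction from rat kidney. The assay used 0.1 M K-phosphate pH 7.4 with 100 µM L-kynurenine plus 0.1 µCi L-[3-3H]kynurenine, 200 µM NADPH, and an NADPH-regenerating system, with 30 µg protein. Inhibitor was preincubated 15 min at 37 °C, then the reaction ran 10 min at 37 °C. Charcoal removed substrate and 3H2O was counted.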

[2] = target: Kynurenine 3-monooxygenase (Rattus norvegicus) (UniProt O88867); assay: Compound was evaluated for ex vivo inhibition of Kynurenine 3-hydroxylase activity in liver of rat after injecting perorally; type: tissue-based
Procedure, shortened: (§1)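 Rats got oral doses in 0.1% Tween-80 suspension (0.5 mL/100 g), five or six doses with four or five animals per dose, and were decapitated 2 h later. Kidney or liver was homogenized in 9 volumes of 0.32 M sucrose/5 mM Tris-HCl pH 7.4 with 0.5 mM PMSF. 25 µL homogenate was assayed by [3H]water release with 2 min incubation.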

[3] = target: Kynurenine 3-monooxygenase (Rattus norvegicus) (UniProt O88867); assay: Compound was evaluated for ex vivo inhibition of Kynurenine 3-hydroxylase activity in kidney of rat after injecting perorally; type: tissue-based; procedure, shortened: as §1
[4] = target: T1, Kynurenine 3-monooxygenase; assay: Inhibitory constant against Kynurenine 3-hydroxylase
Procedure, shortened: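 Competitive-inhibition kinetics on rat kidney crude mitochondrial kynurenine 3-hydroxylase. L-[3-3H]kynurenine saturation experiments with NADPH 200 μM plus a glucose 6-phosphate regenerating system, in 0.1 M potassium phosphate pH 7.4 at 37 °C. No preincubation; the enzyme was added to start the reaction. Read-out was tritiated water counted after charcoal removal of substrate. Ki was taken from replots of apparent Km versus inhibitor concentration; three experiments.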

[5] = test system: Kynurenine 3-monooxygenase (Meriones unguiculatus); assay: Compound was evaluated for ex vivo inhibition of Kynurenine 3-hydroxylase activity in Liver from Gerbils after injecting perorally; settings: Gerbillinae
[6] = test system: Kynurenine 3-monooxygenase (Meriones unguiculatus); assay: Compound was evaluated for ex vivo inhibition of Kynurenine 3-hydroxylase activity in brain from Gerbils after injecting perorally; settings: Gerbillinae
[7] = test system: Kynurenine 3-monooxygenase (Meriones unguiculatus); assay: Compound was evaluated for ex vivo inhibition of Kynurenine 3-hydroxylase activity in Kidney from Gerbils after injecting perorally; settings: Gerbillinae

T1 sequence (O88867 whole entry): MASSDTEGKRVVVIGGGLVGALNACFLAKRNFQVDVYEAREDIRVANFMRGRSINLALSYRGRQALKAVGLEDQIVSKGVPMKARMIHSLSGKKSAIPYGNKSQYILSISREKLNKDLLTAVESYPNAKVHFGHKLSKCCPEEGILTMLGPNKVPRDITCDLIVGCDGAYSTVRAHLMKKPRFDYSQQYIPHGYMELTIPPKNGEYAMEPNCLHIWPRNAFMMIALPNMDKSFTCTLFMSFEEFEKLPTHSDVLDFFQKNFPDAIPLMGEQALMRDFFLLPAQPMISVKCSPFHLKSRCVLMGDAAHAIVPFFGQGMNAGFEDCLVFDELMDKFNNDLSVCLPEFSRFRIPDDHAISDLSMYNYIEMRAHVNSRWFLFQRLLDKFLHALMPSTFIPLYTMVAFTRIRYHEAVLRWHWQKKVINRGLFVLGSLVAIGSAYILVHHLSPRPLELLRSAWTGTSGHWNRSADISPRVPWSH
Sequence of Kynurenine 3-monooxygenase (Rattus norvegicus) (O88867 whole entry, looked up): as the sequence (O88867 whole entry) above

Molecule Nc1ccc(S(=O)(=O)Nc2nc(-c3cc(C(F)(F)F)ccc3F)cs2)cc1 has an IC50 [1] of 19 nM, an ED50 [2] of 4.6 µmol/kg and an ED50 [3] of 1.1 µmol/kg.

O=[N+]([O-])c1cccc(-c2cc(-c3nn[nH]n3)no2)c1 gave an IC50 [1] of 1160 nM.

In the case of Cc1ccc(S(=O)(=O)Nc2nc(-c3ccccc3)cs2)cc1, the IC50 [1] is reported as 470 nM.

O=[N+]([O-])c1cccc(-c2csc(NS(=O)(=O)c3ccccc3)n2)c1 gave an IC50 [1] of 200 nM.

In the case of O=[N+]([O-])c1cccc(-c2csc(NS(=O)(=O)c3ccc(Cl)cc3)n2)c1, the IC50 [1] is reported as 84 nM.

In the case of COc1ccc(S(=O)(=O)Nc2nc(-c3cccc([N+](=O)[O-])c3)cs2)cc1OC, the IC50 [1] is reported as 37 nM and the Ki [4] is reported as 4.8 nM.

CC(C)c1ccc(S(=O)(=O)Nc2nc(-c3cccc([N+](=O)[O-])c3)cs2)cc1 showed an IC50 [1] of 990 nM.

O=[N+]([O-])c1cccc(-c2csc(NS(=O)(=O)c3ccc(Cl)c(Cl)c3)n2)c1 showed an IC50 [1] of 120 nM.

In the case of Nc1ccc(S(=O)(=O)Nc2nc(-c3cccc([N+](=O)[O-])c3)cs2)cc1, the IC50 [1] is reported as 40 nM.

Molecule Cc1ccc(S(=O)(=O)Nc2nc(-c3ccc(Cl)c(Cl)c3)cs2)cc1 has an IC50 [1] of 56 nM.

Work on Cc1ccc(S(=O)(=O)Nc2nc(-c3ccc(O)c(C)c3)cs2)cc1 yielded an IC50 [1] of 114 nM.

Work on NC(CC(=O)c1cccc([N+](=O)[O-])c1)C(=O)O (stereo unspecified) yielded an IC50 [1] of 774 nM.

O=C(O)CCC(=O)c1cccc([N+](=O)[O-])c1 gave an IC50 [1] of 5770 nM.

O=C(O)c1[cH-]c(-c2cccc([N+](=O)[O-])c2)[o+]n1 gave an IC50 [1] of 2680 nM.

NC(CC(=O)c1ccc(Cl)c(Cl)c1)C(=O)O (stereo unspecified) gave an IC50 [1] of 237 nM, an ED50 [2] of 222 µmol/kg and an ED50 [3] of 25.1 µmol/kg. The Ki [4] was 95 nM.

With Cc1ccc(S(=O)(=O)Nc2nc(-c3cccc([N+](=O)[O-])c3)cs2)cc1 the IC50 [1] was 48 nM, the ED50 [2] was 33.4 µmol/kg and the ED50 [3] was 13.3 µmol/kg.

With Cc1ccc(-c2csc(NS(=O)(=O)c3ccc(C)cc3)n2)cc1 the IC50 [1] was 76 nM.

Work on COc1ccc(-c2csc(NS(=O)(=O)c3ccc(C)cc3)n2)cc1 yielded an IC50 [1] of 240 nM.

For COc1ccc(S(=O)(=O)Nc2nc(-c3cc(C(F)(F)F)ccc3F)cs2)cc1OC, the IC50 [1] was 39 nM, the ED50 [5] was 0.9 µmol/kg and the ED50 [6] was 5.2 µmol/kg. It also gave an ED50 [2] of 5.3 µmol/kg, an ED50 [3] of 6.6 µmol/kg and an ED50 [7] of 1.8 µmol/kg.

With COc1ccc(S(=O)(=O)Nc2nc(-c3cccc([N+](=O)[O-])c3)cs2)cc1 the IC50 [1] was 51 nM, the ED50 [2] was 9 µmol/kg and the ED50 [3] was 3 µmol/kg.

Cc1ccc(S(=O)(=O)Nc2nc(-c3ccc(Cl)cc3)cs2)cc1 was tested, and the IC50 [1] was 56 nM.
